Seven compounds from PubChem BioAssay AID624324 (Broad Institute, 2012) can be followed below.

The source made the active and inactive calls.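 How the source made its calls: active means fitted AC50 at or under twice the sample's top valid tested dose, with viability loss; inconclusive means flat curve with 30 to 70% viability loss, or poor fit; inactive means the rest, including shifts toward viability gain.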

The experiment can be described thus: cytotoxicity in MITF-independent A375 cells – cell-based, CellTiter-Glo luminescence, dry powder, set 3, counter-screen for MITF inhibitor project, dose response (AID 624324). To be noted: A375 melanoma viability, CellTiter-Glo ATP luminescence, 24 h; at 35 µM (top of the series). The procedure, abridged: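 assay system = A375 melanoma cells, MITF-independent | quantity = 3000 A375 cells seeded per well | incubation = 24 h exposure at 37 °C, 5 min detection at RT | measured by = ATP luminescence, CellTiter-Glo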
(In ATP-based viability assays light output follows the ATP content of the culture.)
Consider `CN1CCN(C2=C(NS(=O)(=O)c3ccc(Br)cc3)C(=O)c3ccccc3C2=O)CC1`, for which the activity change, negative = viability loss is 1% (inactive).

As for `CN1CCN(C2=C(NS(=O)(=O)c3cccs3)C(=O)c3ccccc3C2=O)CC1`, the activity change, negative = viability loss was 12.4% (inactive).

For the compound `O=C(NC1=C(N2CCN(c3ccccc3)CC2)C(=O)c2ccccc2C1=O)c1ccccc1`, the activity change, negative = viability loss was -7.51% (inactive).

As for `C=CCNC1=C(NCC=C)C(=O)c2ccccc2C1=O`, the activity change, negative = viability loss is 1.61% (inactive).

Take `O=C1C(NS(=O)(=O)c2ccc(Br)cc2)=C(N2CCN(c3ccccc3)CC2)C(=O)c2ccccc21`: the activity change, negative = viability loss was 0.602% (inactive).

With `NC1=C(c2ccc(OC(F)(F)F)cc2)C(=O)c2ccccc2C1=O`, the activity change, negative = viability loss is -5.51% (inactive).

As to `COc1ccc(C2=C(NC(=O)c3ccc(OC)cc3-c3cccc(OC)c3)C(=O)c3ccccc3C2=O)cc1`, the activity change, negative = viability loss was 4.86% (inactive).
